High-throughput results deposited in PubChem by Johns Hopkins Ion Channel Center.
Rows were chosen to be rich in hits. Some 3.5% of all compounds tested hit in one or more screens of this group.
RGS4 act = RGS4 potentiation or activation; HEK293 M3R/inducible RGS4, carbachol calcium flux Fluo4; active compounds read low; B-score at 10 µM; 310,000 compounds, 0.92% hits;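 active = B-score of the integrated calcium signal more than 4 SD below the library mean, with starting fluorescence not abnormally high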;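 also: negative B-score means reduced calcium response which marks RGS4 activation or potentiation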
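Assay system: HEK293 FlpIn-TREx cells, stable M3R, doxycycline-inducible RGS4 / Probe or stimulus: carbachol, ECmax concentration / Times: overnight RGS4 induction, 30 min dye load 37 °C, 20 min compound RT / Signal: kinetic calcium fluorescence imaging with Fluo4-AM dye, 2 µM / Measure: Agonist-evoked peak-minus-minimum fluorescence over baseline, integrated ratio, B score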
MrgX1 agonist = human MrgX1 receptor agonism, primary screen; MrgX1-HEK293 cells, Fluo-4 calcium fluorescence, agonist mode; active compounds read high; B-score at 10 µM; 310,000 compounds, 0.44% hits;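 active = calcium response B-score plate-corrected fluorescence ratio at least 3 library SD, with starting fluorescence B-score inside 5 SD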
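Test system: HEK293 cells stably expressing human MrgX1 receptor; amount: 15,000 cells per well; doses: compound delivered in addition one of three; times: overnight plating before 1 h dye loading; detection: Fluo-4 NW calcium-flux fluorescence, kinetic read; read-out basis: B-scored fluorescence response ratio; controls: positive and negative controls per plate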
MrgX1 PAM = allosterically activates human MrgX1 receptor signaling. Q96LB2. MrgX1-HEK293, Fluo-4 calcium flux, FDSS; active compounds read high. B-score at 10 µM. 310,000 compounds, 0.63% hits. AID 588675;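 active = plate-corrected calcium response at least 3 library SD above typical, normal starting fluorescence, not activating the receptor alone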;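 also: compound read alongside a low EC10 to EC30 dose of BAM8-22 agonist; peak minus trough fluorescence over baseline measured at the second addition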
MrgX1 antag = blocks BAM8-22 activation of human MrgX1 receptor. 310,000 compounds, 1.3% hits. MRGX1-HEK293 calcium flux, Fluo-4, BAM8-22 antagonism; active compounds read low. Q96LB2. B-score at 10 µM;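 active = calcium-response B-score plate-corrected more than 3 library SD below zero, starting fluorescence within 5 deviations, no agonist response on first addition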;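 also: peak minus trough fluorescence over baseline after final BAM8-22 challenge near maximal dose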
RGS4 block = inhibitors of human RGS4; P49798; HEK293 M3R/RGS4 inducible, Fluo-4 calcium flux; active compounds read high; triggered by carbachol at its EC20; B-score at 10 µM; 310,000 compounds, 0.45% hits; AID 463165;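 active = B-score, a plate-corrected calcium signal, over three deviations above library mean, with baseline fluorescence within five deviations of library mean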;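 also: RGS4 expression induced by doxycycline in cells with stable M3 receptor; B-score is computed from the integrated fluorescence ratio over baseline after carbachol; higher B-score means a larger calcium signal and so more RGS4 inhibition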
Target sequence (P49798 whole entry, looked up): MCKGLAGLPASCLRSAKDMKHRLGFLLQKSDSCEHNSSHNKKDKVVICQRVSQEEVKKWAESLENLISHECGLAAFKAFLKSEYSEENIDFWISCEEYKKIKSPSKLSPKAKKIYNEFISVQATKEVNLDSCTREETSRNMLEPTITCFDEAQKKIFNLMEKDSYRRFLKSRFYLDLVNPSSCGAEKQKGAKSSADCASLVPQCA
MrgX1 antag conf = reconfirmed antagonist of human MrgX1 receptor signaling. shares compounds with MrgX1 antag. MrgX1-HEK293, BAM8-22 calcium flux, Fluo-4; active compounds read low. remaining BAM8-22 calcium response % of control (active compounds read low), % at 10 µM. 2,300 compounds, 19% hits. AID 602420;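 active = remaining agonist calcium response no higher than 100% minus 3 SD of agonist-only control wells, with starting fluorescence near control levels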;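 also: agonist BAM8-22 given at a near maximal EC90 to ECmax level; peak minus minimum fluorescence divided by baseline after agonist addition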
HEK293 Ca flux = MrgX1 antagonist counter-screen hit in parental HEK293 cells | shares compounds with MrgX1 antag | Fluo-4 calcium fluorescence, FDSS | AID 624111 | 4,000 compounds, 2% hits | fluorescence ratio F(max-min)/F0 at 10 µM;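 active = duplicate-averaged calcium fluorescence ratio at least three times the standard deviation of buffer wells, a nonspecific response in parental cells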
HEK293 Ca counter = MrgX1 allosteric activator counter-screen hit in parental HEK293 cells | 4,000 compounds, 0.4% hits | fluorescence ratio F(max-min)/F0 at 10 µM | parental HEK293 calcium flux, Fluo-4 fluorescence ratio; active compounds read high | AID 624114 | shares compounds with MrgX1 antag;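 active = calcium fluorescence ratio, averaged over duplicates, at least 3 SD of the buffer-well ratio, meaning a nonspecific response in receptor-free cells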;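 also: untransfected parental HEK293 lacking MrgX1 used as counterscreen for MrgX1 allosteric activators; fluorescence change taken during the second addition on a kinetic imager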
HEK293 Ca cntr2 = counter-screen for MrgX1 activators: effect in parental HEK293 cells | shares compounds with MrgX1 antag | Fluo-4 calcium fluorescence (FDSS); active compounds read high | fluorescence ratio F(max-min)/F0 at 10 µM | 4,000 compounds, 8.7% hits | AID 624115;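 active = calcium fluorescence ratio at least three times the spread of buffer wells, meaning a non-specific response in parental cells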
The depositor's hits bear a star; i = inactive; nt = not tested or not shown.

SMILES | RGS4 act | MrgX1 agonist | MrgX1 PAM | MrgX1 antag | RGS4 block | MrgX1 antag conf | HEK293 Ca flux | HEK293 Ca counter | HEK293 Ca cntr2
O=C(c1ccc2c3c(cccc13)CC2)C1CCCN(CC2CC2)C1 (stereo not given) | i | i | i | i | i | nt | nt | nt | nt
O=C(c1ccc2c3c(cccc13)CC2)C1CCCN(Cc2ncc[nH]2)C1 (stereo not given) | i | i | i | -4.74* | i | i | i | i | i
C=CCOC(=O)C1=C(C)OC(N)=C(C#N)[C@@]12C(=O)N(CC(N)=O)c1ccccc12 | i | i | i | -5.74* | i | i | i | i | i
Cc1cc(N2C(=O)CC(N3CCC(n4c(=O)[nH]c5ccccc54)CC3)C2=O)no1 (stereo not given) | i | i | i | -5.42* | i | i | i | i | i
CO[C@H]1CC=C2CCN3CCC4=C(CC(=O)OC4)[C@]23C1 | nt | i | i | i | nt | nt | nt | nt | nt
NN=C(N)N | nt | i | i | i | nt | nt | nt | nt | nt
CC1=C(C(=O)OC(C)C)[C@]2(C(=O)N(CC(N)=O)c3ccccc32)C(C#N)=C(N)O1 | i | i | i | i | i | nt | nt | nt | nt
